# Biological target: Autotaxin (Homo sapiens, UniProt Q13822)
# Assay: Inhibition of human recombinant C-terminal FLAG-tagged autotaxin expressed in baculovirus-infected Sf9 cells assessed as FS-3 hydrolysis at 10 uM relative to control
# Method in brief: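 Single-dose screen: inhibitor 10 μM final, purified recombinant human ATX 8.3 nM, FS-3 1 μM, fatty acid free BSA 30 μM in Tris pH 8 buffer (1 mM MgCl2, 1 mM CaCl2, 3 mM KCl, 140 mM NaCl), 37 °C. Fluorescence (ex 485/em 538) read every 2 min; percent activity vs vehicle after no-ATX subtraction at 1 h; mean ± SD of three wells.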
row,Compound,inhibition
1,O=C(Nc1ccc(C(=O)Nc2ccc3c(O)cc(S(=O)(=O)O)cc3c2)cc1)c1ccccc1,21%
2,Nc1ccc(C(=O)Nc2ccc(C(=O)Nc3ccc(/C=C/c4ccc(NC(=O)c5ccc(N)cc5)cc4S(=O)(=O)O)c(S(=O)(=O)O)c3)cc2)cc1,0%
3,NC(Cc1ccc(O)cc1)C(=O)NCCS(=O)(=O)O (stereo not drawn),1%
4,Cc1cc(/N=N/c2ccc(/C=C/c3ccc(/N=N/c4cc(C)c(N)c(/N=N/c5ccc(S(=O)(=O)O)cc5)c4N)cc3S(=O)(=O)O)c(S(=O)(=O)O)c2)c(N)c(/N=N/c2ccc(S(=O)(=O)O)cc2)c1N,35%
5,Nc1cc(N)c(/N=N/c2cccc3c(S(=O)(=O)O)cccc23)cc1/N=N/c1cc([N+](=O)[O-])ccc1O,19%
6,O=C(N/N=C/c1ccc(O)c(S(=O)(=O)O)c1)N/N=C/c1ccc(O)c(S(=O)(=O)O)c1,6%
7,O=C(Nc1ccc2c(O)cc(S(=O)(=O)O)cc2c1)c1ccc([N+](=O)[O-])cc1,12%
8,COc1ccc(/C=N/NC(=N)C(=N)N/N=C/c2ccc(OC)c(S(=O)(=O)O)c2)cc1S(=O)(=O)O,8%
9,Nc1ccc(C(=O)Nc2ccc(NC(=O)Nc3ccc(NC(=O)c4ccc(N)cc4)c(S(=O)(=O)O)c3)cc2S(=O)(=O)O)cc1,12%
10,O=C(Nc1ccc2cc(S(=O)(=O)O)ccc2c1)c1ccc([N+](=O)[O-])cc1,-1%
11,Nc1ccc2c(O)c(/N=N/c3ccc(-c4ccc(/N=N/c5c(S(=O)(=O)O)cc6cc(S(=O)(=O)O)c(/N=N/c7cc(O)ccc7O)c(N)c6c5O)cc4)cc3)c(S(=O)(=O)O)cc2c1,1%
12,Nc1ccc(C(=O)Nc2ccc(C(=O)Nc3ccc4cc(S(=O)(=O)O)cc(S(=O)(=O)O)c4c3)cc2)cc1,5%
13,O=C(N/N=C/c1ccccc1S(=O)(=O)O)N/N=C/c1ccccc1S(=O)(=O)O,-5%
14,O=S(=O)(O)c1ccc(O)c(/N=N/C=N/Nc2cc(S(=O)(=O)O)ccc2O)c1,-1%

# Results, then the compound that gave them:
row,inhibition,Compound
1,27%,O=C(Nc1cccc(C(=O)Nc2ccc(S(=O)(=O)O)c3cc(S(=O)(=O)O)cc(S(=O)(=O)O)c23)c1)Nc1cccc(C(=O)Nc2cccc3c(S(=O)(=O)O)c(S(=O)(=O)O)cc(S(=O)(=O)O)c23)c1
2,-2%,Nc1cc(C(=O)Nc2ccc(S(=O)(=O)O)cc2)ccc1C(=O)Nc1ccc(S(=O)(=O)O)cc1
3,1%,O=C(Nc1ccc(S(=O)(=O)O)cc1)c1ccc(/N=N/c2cc(S(=O)(=O)O)c3ccccc3c2O)cc1
4,13%,Cc1cc(C)c(S(=O)(=O)O)c(C)c1Nc1ccc(Nc2c(C)cc(C)c(S(=O)(=O)O)c2C)c2c1C(=O)c1ccccc1C2=O
5,6%,Cc1ccc(Nc2cccc3c2C(=O)c2cccc(Nc4ccc(C)cc4S(=O)(=O)O)c2C3=O)c(S(=O)(=O)O)c1
6,-6%,O=C(Nc1ccc2cc(S(=O)(=O)O)cc(O)c2c1)Nc1ccc2cc(S(=O)(=O)O)cc(O)c2c1
7,32%,Nc1cccc(/N=N/c2c(S(=O)(=O)O)cc3cc(NC(=O)Nc4ccc5c(O)c(/N=N/c6cccc(N)c6)c(S(=O)(=O)O)cc5c4)ccc3c2O)c1
8,33%,Nc1cccc(/N=N/c2c(S(=O)(=O)O)cc3cc(Nc4ccc5c(O)c(/N=N/c6cccc(N)c6)c(S(=O)(=O)O)cc5c4)ccc3c2O)c1
9,8%,Cc1ccc(Nc2ccc(Nc3ccc(C)cc3S(=O)(=O)O)c3c2C(=O)c2ccccc2C3=O)c(S(=O)(=O)O)c1
10,23%,O=C(Nc1ccc2c(O)c(/N=N/c3ccccc3)c(S(=O)(=O)O)cc2c1)Nc1ccc2c(O)c(/N=N/c3ccccc3)c(S(=O)(=O)O)cc2c1
11,30%,Nc1ccc2c(O)c(/N=N/c3ccc4c(O)cc(S(=O)(=O)O)cc4c3)c(S(=O)(=O)O)cc2c1
12,6%,O=C1c2ccc(S(=O)(=O)O)cc2C(=O)c2c(Nc3ccccc3)ccc(Nc3ccc(S(=O)(=O)O)cc3)c21
13,12%,O=C1/C(=C2\Nc3ccc(S(=O)(=O)O)cc3C2=O)Nc2ccc(S(=O)(=O)O)cc21
14,4%,COc1ccc(NS(=O)(=O)c2ccc(NC(CNC(C)S(=O)(=O)O)S(=O)(=O)O)cc2)cc1 (stereo not drawn)
